The first data set concerns the target T1, Aldo-keto reductase family 1 member B1 (Rattus norvegicus, UniProt P07943). Briefly: Inhibition of Wistar rat lens aldose reductase 2 using NADPH as substrate.
Settings: not given
The gist of the method: (§1)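 Kinetic mode of rat lens ALR2 inhibition from double-reciprocal plots of initial velocity, with D,L-glyceraldehyde or NADPH concentration varied, with or without inhibitor (e.g. 20 µM); NADPH consumption read at 340 nm. Kinetic parameters given as mean ± SD of at least three experiments.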
Take `O=C([O-])Cc1ccc2[nH]c3c(c2c1)CN(Cc1ccccc1)CC3.[K+]`: the inhibition constant Ki worked out at 11 µM.

In turn, `O=C([O-])Cc1ccc2[nH]c3c(c2c1)CN(CCc1ccccc1)CC3.[K+]` displayed a Ki of 10.5 µM.

For another data set, the target named is T1, Aldo-keto reductase family 1 member B1. As to the kind of experiment: Inhibition of Wistar rat lens aldose reductase 2.
Settings: not given
The gist of the method:
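Lens ALR2 partially purified from male Wistar rats (8–9 weeks). Reaction: 4.67 mM D,L-glyceraldehyde, 0.11 mM NADPH, 0.067 M phosphate pH 6.2; started with substrate, NADPH loss at 340 nm read 4 min after 1 min lag at 30 °C. Blank lacks substrate and includes inhibitor. IC50 from semilog curves, ≥4 concentrations giving 25–75% inhibition.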
Molecule `CN1CC[C@@H]2Nc3ccc(CC(=O)[O-])cc3[C@@H]2C1.[K+]` (racemic) yielded an IC50 of 381 µM.

As to `O=C([O-])Cc1ccc2[nH]c3c(c2c1)CN(Cc1ccccc1)CC3.[K+]`, the 50% inhibitory concentration (IC50) turned out to be 18.2 µM.

Turning to `O=C([O-])Cc1ccc2[nH]c3c(c2c1)CN(CCc1ccccc1)CC3.[K+]`, inhibition was half-maximal at 16.7 µM (IC50).

For the molecule `CN1CCc2[nH]c3ccc(CC(=O)[O-])cc3c2C1.[K+]`, inhibition was half-maximal at 54 µM (IC50).

On to `Cc1ccc2[nH]c3c(c2c1)CN(C)CC3` [DEHYDROSTOBADINE], for which the IC50 is above 1000 µM.

The molecule `Cc1ccc2c(c1)[C@H]1CN(C)CC[C@H]1N2` [STOBADINE] yielded an IC50 above 1000 µM.

In turn, `O=C(O)Cc1nn(Cc2nc3cc(C(F)(F)F)ccc3s2)c(=O)c2ccccc12` [ZOPOLRESTAT] returned a half-inhibitory concentration (IC50) of 0.005 µM.

Regarding `O=C([O-])Cc1ccc2c(c1)[C@@H]1CN(Cc3ccccc3)CC[C@@H]1N2.[Na+]` (racemic), it took 266 µM to reach half-maximal inhibition (IC50).

System in another data set: not listed separately
Briefly: Lipophilicity in 1-octanol/phosphate buffer at pH 7.4 assessed as distribution ratio by shake flask method. Format: physicochemical. Conditions: octanol/water. The gist of the method:
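Shake-flask method at room temperature with mutually saturated phases: compound 100 µM final in 0.1 M phosphate buffer pH 7.4 containing 0.15 M KCl, shaken with 1-octanol for 3 h. Phases separated by 1 h centrifugation; both measured by UV spectrophotometry. D is organic/aqueous total concentration; mean ± SD of ≥3 experiments.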
As for `CN1CC[C@@H]2Nc3ccc(CC(=O)[O-])cc3[C@@H]2C1.[K+]` (racemic), the D is below 0.1.

`O=C([O-])Cc1ccc2[nH]c3c(c2c1)CN(Cc1ccccc1)CC3.[K+]`: the D is listed as 0.35.

For the molecule `O=C([O-])Cc1ccc2[nH]c3c(c2c1)CN(CCc1ccccc1)CC3.[K+]`, the D is on record as 0.51.

In the case of `CN1CCc2[nH]c3ccc(CC(=O)[O-])cc3c2C1.[K+]`, the D is given as 0.13.

Consider `Cc1ccc2[nH]c3c(c2c1)CN(C)CC3` [DEHYDROSTOBADINE], for which the D was 6.

For the molecule `Cc1ccc2c(c1)[C@H]1CN(C)CC[C@H]1N2` [STOBADINE], the D worked out at 2.5.

As to `O=C([O-])Cc1ccc2c(c1)[C@@H]1CN(Cc3ccccc3)CC[C@@H]1N2.[Na+]` (racemic), the D is 0.2.

Molecular target in another data set: not listed separately
As to the kind of experiment: Inhibition of Wistar rat kidney aldose reductase 1.
Settings: not given
The gist of the method:
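ALR1 partially purified from male Wistar rat kidney by ammonium sulfate fractionation and DEAE treatment. NADPH consumption followed at 340 nm with 20 mM D-glucuronate and 0.12 mM NADPH in 0.1 M phosphate pH 7.2 at 37 °C; inhibitor also in blank. IC50 from linear part of semilog curves, ≥4 concentrations spanning 25–75% inhibition.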
As for `O=C([O-])Cc1ccc2[nH]c3c(c2c1)CN(Cc1ccccc1)CC3.[K+]`, the IC50 amounted to 328 µM.

On to `O=C([O-])Cc1ccc2[nH]c3c(c2c1)CN(CCc1ccccc1)CC3.[K+]`, for which the concentration for half-maximal inhibition (IC50) is 603 µM.

In turn, `CN1CCc2[nH]c3ccc(CC(=O)[O-])cc3c2C1.[K+]` yielded a 50% inhibitory concentration (IC50) of 3080 µM.

`CCCC(CCC)C(=O)O` [VALPROIC ACID]: the IC50 turned out to be 56.1 µM.

On to `O=C([O-])Cc1ccc2c(c1)[C@@H]1CN(Cc3ccccc3)CC[C@@H]1N2.[Na+]` (racemic), for which the half-inhibitory concentration (IC50) was above 3000 µM.

The target in the next data set is T1, Aldo-keto reductase family 1 member B1. As to the kind of experiment: Inhibition of Wistar rat lens aldose reductase 2 using D,L-glyceraldehyde as substrate.
Settings: not given
The gist of the method: as §1
Molecule `O=C([O-])Cc1ccc2[nH]c3c(c2c1)CN(Cc1ccccc1)CC3.[K+]` yielded a Ki of 17.9 µM.

For the molecule `O=C([O-])Cc1ccc2[nH]c3c(c2c1)CN(CCc1ccccc1)CC3.[K+]`, the Ki came to 17.7 µM.

System in another data set: not listed separately
As to the kind of experiment: Dissociation constant, basic pKa of compound.
Settings: not given
Format: physicochemical. The gist of the method: (§2)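 Potentiometric titration with glass/saturated calomel electrodes: compound about 2 mM in water, acidified with 0.1 M HCl to pH about 1.8, titrated with 0.1 M NaOH at 22 °C ± 1 °C, ionic strength held at 0.1 M with KCl.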
The molecule `O=C([O-])Cc1ccc2[nH]c3c(c2c1)CN(Cc1ccccc1)CC3.[K+]` registered a pKa of 8.65.

System in a further data set: not listed separately
As to the kind of experiment: Antioxidant activity assessed as inhibition of AAPH-induced peroxidation of DOPC liposome after 80 mins by thiocyanate method.
Settings: not given
Format: functional. The gist of the method:
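DOPC unilamellar liposomes (0.8 mM final) in 20 mM phosphate buffer pH 7.4 with AAPH initiator (10 mM final) and varying test concentrations at 50 °C. Aliquots extracted with ice-cold CHCl3/MeOH (2:1) containing BHT; lipid hydroperoxides measured by thiocyanate method, absorbance at 500 nm. IC50 taken at 80 min.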
Take `Cc1ccc2[nH]c3c(c2c1)CN(C)CC3` [DEHYDROSTOBADINE]: the IC50 was 72.7 µM.

With `Cc1ccc2c(c1)[C@H]1CN(C)CC[C@H]1N2` [STOBADINE], the IC50 is 25.3 µM.

As to `Cc1c(C)c2c(c(C)c1O)CCC(C)(C(=O)O)O2` (stereo not given) [TROLOX], the IC50 amounted to 93.5 µM.

Consider `O=C([O-])Cc1ccc2c(c1)[C@@H]1CN(Cc3ccccc3)CC[C@@H]1N2.[Na+]` (racemic), for which the IC50 turned out to be 75.6 µM.

System in a further data set: not listed separately
As to the kind of experiment: Dissociation constant, acidic pKa of compound.
Settings: not given
Format: physicochemical. The gist of the method:
as §2
`O=C([O-])Cc1ccc2[nH]c3c(c2c1)CN(Cc1ccccc1)CC3.[K+]` came in with a pKa of 4.34.
